Source: ChEMBL document CHEMBL2057097, “Synthesis and biological evaluation of rebeccamycin analogues modified at the imide moiety” (Bioorg Med Chem Lett, 2012)

Columns and labels:
[1] = Cytotoxicity against human GLC4 cells after 72 hrs by sulforhodamine B assay; assay type: functional, cell-based; conditions: GLC4, 72 h
Procedure, shortened: (§1)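 Cells seeded (A2780 2000, H460 1500, GLC-4 1500 per well), incubated 24 h at 37 °C, 5% CO₂. Compounds from DMSO diluted in saline, tested over 0.001 to 10 range. 24 h exposure, two PBS washes, then 72 h in drug-free medium. Viability by SRB; IC50 from survival-versus-concentration curve against untreated control.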

A2780 [2] = test: Cytotoxicity against human A2780 cells after 72 hrs by sulforhodamine B assay; assay type: functional, cell-based; conditions: A2780, 72 h; procedure, shortened: as §1
NCI-H460 = test: Cytotoxicity against human NCI-H460 cells after 72 hrs by sulforhodamine B assay; assay type: functional, cell-based; conditions: NCI-H460, 72 h; procedure, shortened: as §1
Mus musculus = test: Toxicity in athymic Harlan mouse xenografted with human A2780 cells assessed as mortality at 90 mg/kg, iv administered Q4D for 4 weeks; assay type: organism-based; design: dose 90 mg/kg, route intravenous; conditions: in vivo, 672 h
Procedure, shortened: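 Female athymic nude mice (6–8 weeks old, five per group) received 10 × 10⁶ A2780 cells s.c. in the right flank, suspended in 0.9% NaCl. Dosing began at tumours of about 50 mm³. The drug was dissolved in sterile water for injection, diluted in saline just before use, and given i.v. q4dx4 (twice weekly) at 10 ml/kg. Read-out was deaths out of total mice.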

A2780 [3] = test: Antitumor activity against human A2780 cells xenografted in athymic harlan mouse assessed as tumor volume inhibition at 90 mg/kg, […] Q4D for 4 weeks; assay type: functional; conditions: A2780, 672 h
Procedure, shortened: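 Female athymic nude mice, 6–8 weeks old, five per group, implanted s.c. in right flank with A2780 cells (10 × 10⁶ cells/flank in 0.2 ml 0.9% NaCl). Treatment began at tumours approximately 50 mm³. Compound dissolved in sterile water, diluted in saline, given i.v. q4dx4 at 10 ml/kg. Calliper length/width; TV = width² × length/2. TVI versus controls at nadir of treated group; deaths recorded.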

A2780 [4] = test: Ratio of IC50 for edotecarin to compound IC50 for human A2780 cells after 72 hrs by sulforhodamine B assay; assay type: functional

Compound | IC50 [1] | IC50 (A2780 [2]) | IC50 (NCI-H460) | Activity (Mus musculus) | inhibition in vivo at 90 mg/kg (A2780 [3]) | Ratio IC50 (A2780 [4])
COCC(COC)NN1C(=O)c2c(c3c4ccc(O)cc4n([C@@H]4O[C@H](CO)[C@@H](O)[C@H](O)[C@H]4O)c3c3[nH]c4cc(O)ccc4c23)C1=O | 3.8 nM | 12.7 nM | > 125 nM |  |  | 
O=C1c2c(c3c4ccc(O)cc4n([C@@H]4O[C@H](CO)[C@@H](O)[C@H](O)[C@H]4O)c3c3[nH]c4cc(O)ccc4c23)C(=O)N1NC1COCOC1 | 0.7 nM | 0.7 nM | > 250 nM | Non-toxic | 99.7% | 10
O=C1c2c(c3c4ccc(O)cc4n([C@@H]4O[C@H](CO)[C@@H](O)[C@H](O)[C@H]4O)c3c3[nH]c4cc(O)ccc4c23)C(=O)N1NC(CO)CO [EDOTECARIN] | 0.8 nM | 6.5 nM | 193 nM | Non-toxic | 99.8% | 
O=C1c2c(c3c4ccc(O)cc4n([C@@H]4O[C@H](CO)[C@@H](O)[C@H](O)[C@H]4O)c3c3[nH]c4cc(O)ccc4c23)C(=O)N1NC1C(O)CCCC1O (some centres not stated) | 101 nM | 90 nM | > 250 nM |  |  | 
CC[C@@]1(O)C(=O)OCc2c1cc1n(c2=O)Cc2cc3ccccc3nc2-1 [CAMPTOTHECIN] | 10 nM | 7 nM | 5 nM |  |  | 
O=C1c2c(c3c4ccc(O)cc4n([C@@H]4O[C@H](CO)[C@@H](O)[C@H](O)[C@H]4O)c3c3[nH]c4cc(O)ccc4c23)C(=O)N1NCC1COCO1 (some centres not stated) | 0.8 nM | 1.7 nM | > 1000 nM |  |  | 3
O=C1c2c(c3c4ccc(O)cc4n([C@@H]4O[C@H](CO)[C@@H](O)[C@H](O)[C@H]4O)c3c3[nH]c4cc(O)ccc4c23)C(=O)N1N1CCOCC1 | 90 nM | 54 nM | > 1000 nM |  |  | 
